Here are results for seven compounds from ChEMBL document CHEMBL1142088, “Cumulative effects of several nonenzymatic mechanisms on the resistance of Pseudomonas aeruginosa to aminoglycosides” (2007).

In brackets after ≈: the same amount, converted by molar mass.

Common to all, as to assay type: functional
Experiment [1] concerns Pseudomonas aeruginosa. The experiment can be described thus: Antibacterial activity against Pseudomonas aeruginosa PAO1 by microdilution method. A general note: Broth dilution looks for growth in wells or tubes with falling amounts of substance.
The test system of experiment [2] is Pseudomonas aeruginosa. Briefly: Antibacterial activity against Pseudomonas aeruginosa FE53GU with inactivated mexZ, nuoG and galU genes by […].
The test system of experiment [3] is Pseudomonas aeruginosa. Briefly: Antibacterial activity against Pseudomonas aeruginosa FE57GU with inactivated rplY, nuoG and galU genes by […].
The test system of experiment [4] is Pseudomonas aeruginosa. Briefly: Antibacterial activity against Pseudomonas aeruginosa FE57UZ with inactivated rplY, galU and mexZ genes […].
Experiment [5] concerns Pseudomonas aeruginosa. Briefly: Antibacterial activity against Pseudomonas aeruginosa FE57GZ with inactivated rplY, nuoG and mexZ genes […].
Experiment [6] has as its system Pseudomonas aeruginosa. The experiment can be described thus: Antibacterial activity against Pseudomonas aeruginosa FE57GUZ with inactivated rplY, nuoG, galU and mexZ genes […].
The subject of experiment [7] is Pseudomonas aeruginosa. Briefly: Antibacterial activity against Pseudomonas aeruginosa KJ7106 with inactivated PA5471 gene by microdilution method.
Experiment [8] has as its system Pseudomonas aeruginosa. The experiment can be described thus: Antibacterial activity against Pseudomonas aeruginosa FE60 containing inactivated mexXY gene by microdilution method.
The subject of experiment [9] is Pseudomonas aeruginosa. Briefly: Antibacterial activity against Pseudomonas aeruginosa FE63 containing inactivated rplY and PA5471 genes by microdilution method.
The subject of experiment [10] is Pseudomonas aeruginosa. Briefly: Antibacterial activity against Pseudomonas aeruginosa FE64 containing inactivated rplY and mexXY genes by microdilution method.
Experiment [11] concerns Pseudomonas aeruginosa. Briefly: Antibacterial activity against Pseudomonas aeruginosa FE10 with inactivated nuoG gene by microdilution method.
Experiment [12] deals with Pseudomonas aeruginosa. The experiment can be described thus: Antibacterial activity against Pseudomonas aeruginosa FE49 with inactivated galU gene by microdilution method.
For experiment [13], the system named is Pseudomonas aeruginosa. Briefly: Antibacterial activity against Pseudomonas aeruginosa FE53 with inactivated mexZ gene by microdilution method.
For experiment [14], the system named is Pseudomonas aeruginosa. Briefly: Antibacterial activity against Pseudomonas aeruginosa FE57 with inactivated rplY gene by microdilution method.
Experiment [15] deals with Pseudomonas aeruginosa. Briefly: Antibacterial activity against Pseudomonas aeruginosa FE57 containing inactivated rplY gene with pARAL25 by microdilution method. In a few lines:
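MIC for the rplY mutant carrying plasmid-borne rplY under the arabinose-inducible pBAD promoter. Cells grown with 150 μg/ml ticarcillin to keep the plasmid and 0.2% arabinose. Serial twofold dilution with about 10^4 bacteria per spot at 37°C.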

Experiment [16] concerns Pseudomonas aeruginosa. The experiment can be described thus: Antibacterial activity against Pseudomonas aeruginosa FE10U with inactivated nuoG and galU genes by microdilution method.
Experiment [17] has as its system Pseudomonas aeruginosa. Briefly: Antibacterial activity against Pseudomonas aeruginosa FE53U with inactivated mexZ and galU genes by microdilution method.
Experiment [18] deals with Pseudomonas aeruginosa. The experiment can be described thus: Antibacterial activity against Pseudomonas aeruginosa FE57U with inactivated rplY and galU genes by microdilution method.
The test system of experiment [19] is Pseudomonas aeruginosa. The experiment can be described thus: Antibacterial activity against Pseudomonas aeruginosa FE53G with inactivated mexZ and nuoG genes by microdilution method.
Experiment [20] deals with Pseudomonas aeruginosa. The experiment can be described thus: Antibacterial activity against Pseudomonas aeruginosa FE57G with inactivated rplY and nuoG genes by microdilution method.
The test system of experiment [21] is Pseudomonas aeruginosa. The experiment can be described thus: Antibacterial activity against Pseudomonas aeruginosa FE57Z with inactivated rplY and mexZ genes by microdilution method.

A word on the MIC: it is the least concentration at which growth counts as inhibited. A low value points to a more susceptible organism. Regarding `NCC[C@H](O)C(=O)N[C@@H]1C[C@H](N)[C@@H](O[C@H]2O[C@H](CN)[C@@H](O)[C@H](O)[C@H]2O)[C@H](O)[C@H]1O[C@H]1O[C@H](CO)[C@@H](O)[C@H](N)[C@H]1O` [AMIKACIN], the MIC turned out to be 4 µg/mL (≈ 6.83 µM) in experiment [1]; 32 µg/mL (≈ 54.6 µM) in experiment [2]; 32 µg/mL (≈ 54.6 µM) in experiment [3]; 32 µg/mL (≈ 54.6 µM) in [4]; 32 µg/mL (≈ 54.6 µM) in experiment [5]; 64 µg/mL (≈ 109 µM) in experiment [6]. The MIC is 1 µg/mL (≈ 1.71 µM) in experiment [7]; 1 µg/mL (≈ 1.71 µM) in experiment [8]; 2 µg/mL (≈ 3.42 µM) in experiment [9]; 2 µg/mL (≈ 3.42 µM) in [10]; 8 µg/mL (≈ 13.7 µM) in [11]; 8 µg/mL (≈ 13.7 µM) in [12]. The MIC was found to be 8 µg/mL (≈ 13.7 µM) in experiment [13]; 8 µg/mL (≈ 13.7 µM) in [14]; 4 µg/mL (≈ 6.83 µM) in experiment [15]; 8 µg/mL (≈ 13.7 µM) in experiment [16]; 16 µg/mL (≈ 27.3 µM) in experiment [17]; 16 µg/mL (≈ 27.3 µM) in [18]. Also, the results for the MIC in [19], in experiment [20] and in experiment [21] were 16 µg/mL (≈ 27.3 µM), 32 µg/mL (≈ 54.6 µM) and 16 µg/mL (≈ 27.3 µM), respectively.

As to `CO/N=C(\C(=O)N[C@@H]1C(=O)N2C(C(=O)[O-])=C(C[N+]3(C)CCCC3)CS[C@H]12)c1csc(N)n1` [CEFEPIME], the MIC in [1] turned out to be 4 µg/mL (≈ 8.32 µM); in [2], 16 µg/mL (≈ 33.3 µM); in [3], 8 µg/mL (≈ 16.6 µM); in experiment [4], 16 µg/mL (≈ 33.3 µM); in experiment [5], 16 µg/mL (≈ 33.3 µM); in experiment [6], 16 µg/mL (≈ 33.3 µM). Besides, the MIC is 4 µg/mL (≈ 8.32 µM) in [7]; 4 µg/mL (≈ 8.32 µM) in [8]; 2 µg/mL (≈ 4.16 µM) in [9]; 2 µg/mL (≈ 4.16 µM) in experiment [10]; 4 µg/mL (≈ 8.32 µM) in experiment [11]; 4 µg/mL (≈ 8.32 µM) in experiment [12]. Besides, the MIC came out at 16 µg/mL (≈ 33.3 µM) in [13]; 4 µg/mL (≈ 8.32 µM) in experiment [14]; 4 µg/mL (≈ 8.32 µM) in [16]; 16 µg/mL (≈ 33.3 µM) in [17]; 4 µg/mL (≈ 8.32 µM) in experiment [18]; 16 µg/mL (≈ 33.3 µM) in experiment [19]. Besides, the MIC worked out at 4 µg/mL (≈ 8.32 µM) in experiment [20] and 16 µg/mL (≈ 33.3 µM) in [21].

On to `O=C(O)c1cn(C2CC2)c2cc(N3CCNCC3)c(F)cc2c1=O` [CIPROFLOXACIN], for which the MIC in experiment [2], in experiment [4], in experiment [5], in [6], in [13] and in experiment [19] was 1 µg/mL (≈ 3.02 µM) in each case. In [21], this compound registered an MIC of 1 µg/mL (≈ 3.02 µM).

For the compound `NC[C@H]1O[C@H](O[C@H]2[C@H](O)[C@@H](O[C@H]3O[C@H](CO)[C@@H](O)[C@H](N)[C@H]3O)[C@H](N)C[C@@H]2N)[C@H](O)[C@@H](O)[C@@H]1O` [KANAMYCIN], the MIC in experiment [1] is 64 µg/mL (≈ 132 µM); in experiment [2], 512 µg/mL (≈ 1060 µM); in experiment [3], 512 µg/mL (≈ 1060 µM); in experiment [4] it was 512 µg/mL (≈ 1060 µM); in experiment [5], 1020 µg/mL (≈ 2110 µM); in [6], 1020 µg/mL (≈ 2110 µM). Further, the MIC in experiment [11] was found to be 256 µg/mL (≈ 528 µM); in experiment [12] it was 128 µg/mL (≈ 264 µM); in experiment [13], 128 µg/mL (≈ 264 µM); in [14], 256 µg/mL (≈ 528 µM); in [16], 256 µg/mL (≈ 528 µM); in experiment [17] it was 256 µg/mL (≈ 528 µM). In addition, the MIC is 256 µg/mL (≈ 528 µM) in experiment [18], 256 µg/mL (≈ 528 µM) in experiment [19], 512 µg/mL (≈ 1060 µM) in experiment [20] and 256 µg/mL (≈ 528 µM) in experiment [21].

With `CCN[C@@H]1C[C@H](N)[C@@H](O[C@H]2OC(CN)=CC[C@H]2N)[C@H](O)[C@H]1O[C@H]1OC[C@](C)(O)[C@H](NC)[C@H]1O` [NETILMICIN], the MIC in experiment [1] amounted to 4 µg/mL (≈ 8.41 µM); in experiment [2], 64 µg/mL (≈ 135 µM); in [3] it was 64 µg/mL (≈ 135 µM); in experiment [4], 64 µg/mL (≈ 135 µM); in [5], 128 µg/mL (≈ 269 µM); in experiment [6] it was 256 µg/mL (≈ 538 µM). Besides, the MIC came out at 8 µg/mL (≈ 16.8 µM) in [11]; 8 µg/mL (≈ 16.8 µM) in [12]; 8 µg/mL (≈ 16.8 µM) in experiment [13]; 8 µg/mL (≈ 16.8 µM) in experiment [14]; 8 µg/mL (≈ 16.8 µM) in experiment [16]; 16 µg/mL (≈ 33.6 µM) in experiment [17]. In addition, the MIC in experiment [18], in [19], in [20] and in experiment [21] was 16 µg/mL (≈ 33.6 µM) in each case.

With `NC[C@H]1O[C@H](O[C@H]2[C@H](O)[C@@H](O[C@H]3O[C@H](CO)[C@@H](O)[C@H](N)[C@H]3O)[C@H](N)C[C@@H]2N)[C@H](N)C[C@@H]1O` [TOBRAMYCIN], the MIC in experiment [1] amounted to 0.5 µg/mL (≈ 1.07 µM); in [2], 4 µg/mL (≈ 8.56 µM); in [3], 4 µg/mL (≈ 8.56 µM); in experiment [4], 4 µg/mL (≈ 8.56 µM); in experiment [5], 4 µg/mL (≈ 8.56 µM); in [6] it was 8 µg/mL (≈ 17.1 µM). Moreover, the MIC in experiment [7] was 0.25 µg/mL (≈ 0.535 µM); in experiment [8] it was 0.25 µg/mL (≈ 0.535 µM); in [9] it was 0.5 µg/mL (≈ 1.07 µM); in [10], 0.5 µg/mL (≈ 1.07 µM); in [11] it was 1 µg/mL (≈ 2.14 µM); in [12], 1 µg/mL (≈ 2.14 µM). For the same compound, the minimum inhibitory concentration (MIC) in [13] came out at 1 µg/mL (≈ 2.14 µM); in experiment [14], 1 µg/mL (≈ 2.14 µM); in experiment [15], 0.25 µg/mL (≈ 0.535 µM); in [16], 2 µg/mL (≈ 4.28 µM); in experiment [17], 2 µg/mL (≈ 4.28 µM); in experiment [18] it was 2 µg/mL (≈ 4.28 µM). Besides, the MIC in experiment [19], in experiment [20] and in experiment [21] was 2 µg/mL (≈ 4.28 µM) each time.

GENTAMICIN: the MIC in experiment [1] is 1 µg/mL; in experiment [7] it was 0.125 µg/mL; in experiment [8], 0.125 µg/mL; in [9], 0.25 µg/mL; in [10], 0.25 µg/mL; in experiment [11] it was 2 µg/mL. Also, the MIC was found to be 2 µg/mL in experiment [12]; 4 µg/mL in [13]; 2 µg/mL in experiment [14]; 1 µg/mL in [15]; 4 µg/mL in experiment [16]; 8 µg/mL in [17]. The MIC in experiment [18], in [19], in experiment [20] and in experiment [21] was 8 µg/mL in each case.
